Source: ChEMBL document CHEMBL5046236, “Synthesis and structure-activity relationship study of new biaryl amide derivatives and their inhibitory effects against hepatitis C virus” (Eur J Med Chem, 2022)

Legend:
[1] = tested on: Hepatitis C virus; test: Antiviral activity against Hepatitis C virus infected in human Huh7.5 cells assessed as inhibition of viral replication incubated for 72 hrs by qRT-PCR analysis; type: functional, organism-based, Hepacivirus hominis; details: Huh7.5, 72 h
[2] = tested on: Huh-7.5; test: (§1) Cytotoxicity against human Huh7.5 cells assessed as inhibition of cell growth measured after 96 hrs by MTT assay; type: toxicity, cell-based; details: huh-7.5, 96 h
Outline: (§2)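 Huh7.5 cells in DMEM with 10% heat-inactivated FBS, seeded at 3.0 × 10⁴ cells/cm²; after 24 h, fresh medium with compound added (DMSO stocks, eight 1:5 serial dilutions).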

[3] = Selectivity index, ratio of CC50 for cytotoxicity against human Huh7.5 cells to EC50 for antiviral activity against Hepatitis C virus infected in human Huh7.5 cells; type: toxicity, cell-based; details: read-out: Ratio CC50/EC50
[4] = Acute toxicity in ip dosed Kunming mouse assessed as lethal dose measured after 7 days; type: organism-based; details: in vivo, 168 h, time 7 day
Outline: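 Single intraperitoneal dose at 50, 100, 150 or 200 mg/kg, n = 6 per group. Animals watched closely for 7 days. Median lethal dose (LD₅₀) estimated from deaths across the dose groups.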

[5] = molecular target: DNA dC->dU-editing enzyme APOBEC-3G (Homo sapiens) (UniProt Q9HC16); test: Inhibition of Vif-mediated human A3G degradation in HEK-293T cells cotransfected with hA3G and Vif at 20 uM by western blot analysis relative to control; type: cell-based
DNA dC->dU-editing enzyme APOBEC-3G (Homo sapiens), sequence (Q9HC16 whole entry): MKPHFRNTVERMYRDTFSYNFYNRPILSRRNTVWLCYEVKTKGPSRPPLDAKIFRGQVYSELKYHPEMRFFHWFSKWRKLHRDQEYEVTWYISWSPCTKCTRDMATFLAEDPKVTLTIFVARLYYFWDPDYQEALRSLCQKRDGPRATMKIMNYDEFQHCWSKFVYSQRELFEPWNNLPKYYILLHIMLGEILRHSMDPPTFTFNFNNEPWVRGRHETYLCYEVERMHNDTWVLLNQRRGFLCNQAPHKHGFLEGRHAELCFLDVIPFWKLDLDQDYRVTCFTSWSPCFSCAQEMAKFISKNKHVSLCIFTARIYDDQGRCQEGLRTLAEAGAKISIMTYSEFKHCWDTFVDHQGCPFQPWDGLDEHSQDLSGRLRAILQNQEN
Outline: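 293T cells cotransfected with hA3G and Vif expression vectors, then treated with compounds at 20 μM; MG132 proteasome inhibitor as positive control, DMSO-treated cells as comparator for hA3G degradation.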

[6] = Aqueous Solubility of compound at pH 7 measured after 10 mins by HPLC-UV analysis; type: physicochemical; details: buffer
[7] = as §1; type: toxicity, cell-based, Huh-7.5; details: Huh7.5 cells; outline: as §2

## CN1CCN(Cc2ccc(NC(=O)c3ccc(OCCCCl)c([N+](=O)[O-])c3)cc2C(F)(F)F)CC1
[1]
  EC50: 0.044 µM
[2]
  CC50: 6.8 µM
[3]
  selectivity ratio: 154
[4]
  LD50: < 100 mg/kg

## COc1ccc(NC(=O)c2ccc(OCCCN3CCN(C)CC3)c([N+](=O)[O-])c2)cc1
[5]
  inhibition: < 25%

## COc1ccc(NC(=O)c2ccc(OCCCN(C)C)c([N+](=O)[O-])c2)cc1
[1]
  EC50: 8.96 µM
[2]
  CC50: 126 µM
[3]
  selectivity ratio: 14
[5]
  inhibition: < 25%

## CCC(=O)Nc1cc(C(=O)Nc2ccc(CN3CCN(C)CC3)c(C(F)(F)F)c2)ccc1OCCCCl
[1]
  EC50: 0.22 µM
[2]
  CC50: 7.87 µM
[3]
  selectivity ratio: 36.3

## CN(C)C1CN(Cc2ccc(NC(=O)c3ccc(OCCCl)c([N+](=O)[O-])c3)cc2C(F)(F)F)C1.Cl
[6]
  solubility at 10 min: 7800 µg/mL

## COc1ccc2c(O[C@@H]3C[C@H]4C(=O)N[C@]5(C(=O)NS(=O)(=O)C6CC6)CC5/C=C\CCCCN(C)C(=O)[C@@H]4C3)cc(-c3nc(C(C)C)cs3)nc2c1C (single isomer, unassigned)
[1]
  EC50: 0.008 µM
[2]
  CC50: 38 µM
[3]
  selectivity ratio: 4760

## CCC(=O)Nc1cc(C(=O)Nn2c(C)nnc2S)ccc1OC
[1]
  EC50: 14.4 µM
[2]
  CC50: > 200 µM
[3]
  selectivity ratio: > 14
[5]
  inhibition: > 50%

## CN1CCN(Cc2ccc(NC(=O)c3ccc(OCCCCCCl)c([N+](=O)[O-])c3)cc2C(F)(F)F)CC1
[1]
  EC50: 0.06 µM
[2]
  CC50: 2.14 µM
[3]
  selectivity ratio: 36

## CCC(=O)Nc1cc(C(=O)Nc2ccc(N(C)C)cc2)ccc1OC
[1]
  EC50: 2.56 µM
[2]
  CC50: 171 µM
[3]
  selectivity ratio: 66
[5]
  inhibition: < 25%

## CC1CCN(c2ccc(NC(=O)c3ccc(OCCCCl)c([N+](=O)[O-])c3)cn2)CC1
[1]
  EC50: 0.64 µM
[2]
  CC50: 9.2 µM
[3]
  selectivity ratio: 14.4

## O=C(Nc1ccc(CN2CC(C(=O)O)C2)c(C(F)(F)F)c1)c1ccc(OCCCCl)c([N+](=O)[O-])c1
[1]
  EC50: 4.72 µM
[2]
  CC50: > 200 µM
[3]
  selectivity ratio: > 42

## CN1CCN(Cc2ccc(NC(=O)c3ccc(OCCCCl)c(F)c3)cc2C(F)(F)F)CC1
[1]
  EC50: 0.49 µM
[2]
  CC50: 8.8 µM
[3]
  selectivity ratio: 18.9

## COc1ccc(NC(=O)c2ccc(OC(C)C)c([N+](=O)[O-])c2)cc1
[1]
  EC50: 2.86 µM
[2]
  CC50: 23.4 µM
[3]
  selectivity ratio: 8
[5]
  inhibition: < 25%

## CN1CCN(Cc2ccc(NC(=O)c3ccc(OCCCl)c([N+](=O)[O-])c3)cc2C(F)(F)F)CC1
[1]
  EC50: 0.044 µM
[2]
  CC50: 9.04 µM
[3]
  selectivity ratio: 204

## CCC(=O)Nc1cc(C(=O)Nc2ccc(OC)cc2)ccc1OCCCN1CCOCC1
[1]
  EC50: > 22.2 µM
[2]
  CC50: 49.2 µM

## CCC(=O)Nc1cc(C(=O)Nc2ccc(OC)cc2)ccc1OC
[1]
  EC50: 1.3 µM
[2]
  CC50: 109 µM
[3]
  selectivity ratio: 84
[5]
  inhibition: > 50%

## COc1ccc(C(=O)Nc2ccc(N(C)C)cc2)cc1[N+](=O)[O-]
[1]
  EC50: 4.07 µM
[2]
  CC50: 88.2 µM
[3]
  selectivity ratio: 22
[5]
  inhibition: > 50%

## CN1CCN(Cc2ccc(NC(=O)c3ccc(OCCCCl)c(Cl)c3)cc2C(F)(F)F)CC1
[1]
  EC50: 0.58 µM
[2]
  CC50: 4.1 µM
[3]
  selectivity ratio: 7

## CC(C)Oc1ccc(C(=O)Nc2ccc(CN3CCN(C)CC3)c(C(F)(F)F)c2)cc1[N+](=O)[O-]
[1]
  EC50: 0.095 µM
[2]
  CC50: 3.5 µM
[3]
  selectivity ratio: 39
[5]
  inhibition: < 25%

## CCC(=O)Nc1cc(C(=O)Nc2ccc(OC)cc2)ccc1OCCCN(C)C
[1]
  EC50: > 22.2 µM
[2]
  CC50: 154 µM
[5]
  inhibition: > 50%

## CCC(=O)Nc1cc(C(=O)Nc2ccc(OC)cc2)ccc1OCCCN1CCN(C)CC1
[1]
  EC50: 13.5 µM
[2]
  CC50: 126 µM
[3]
  selectivity ratio: 9.4
[5]
  inhibition: > 50%

## COc1ccc(NC(=O)c2ccc(OCCCN3CCN(C)CC3)c(N)c2)cc1
[5]
  inhibition: < 25%

## CN(C)C1CCN(Cc2ccc(NC(=O)c3ccc(OCCCCl)c([N+](=O)[O-])c3)cc2C(F)(F)F)C1 (configuration not stated)
[1]
  EC50: 0.051 µM
[2]
  CC50: 5.8 µM
[3]
  selectivity ratio: 113

## COc1ccc(NC(=O)c2ccc3c(c2)NCCO3)cc1
[1]
  EC50: > 22.2 µM
[2]
  CC50: 153 µM
[5]
  inhibition: < 25%

## CN(C)C1CN(Cc2ccc(NC(=O)c3ccc(OCCCCl)c([N+](=O)[O-])c3)cc2C(F)(F)F)C1
[1]
  EC50: 0.021 µM
[2]
  CC50: 7.8 µM
[3]
  selectivity ratio: 371

## CCC(=O)Nc1cc(C(=O)Nc2ccc(N3CCN(C)CC3)cc2)ccc1OC
[1]
  EC50: > 22.2 µM
[2]
  CC50: > 200 µM

## CN1CCN(Cc2ccc(NC(=O)c3ccc(OCCCCl)c([N+](=O)[O-])c3)cn2)CC1
[1]
  EC50: 0.083 µM
[7]
  CC50 at 96 h: 12.6 µM
[3]
  selectivity ratio: 151

## CCC(=O)Nc1cc(C(=O)Nc2ccc(CN3CCN(C)CC3)c(C(F)(F)F)c2)ccc1OC(C)C
[1]
  EC50: 0.3 µM
[2]
  CC50: 15.3 µM
[3]
  selectivity ratio: 51

## CCCOc1ccc(C(=O)Nc2ccc(OC)cc2)cc1[N+](=O)[O-]
[5]
  inhibition: < 25%

## CC(C)Oc1ccc(C(=O)Nc2ccc(N(C)C)cc2)cc1N
[1]
  EC50: 7.41 µM
[2]
  CC50: 72.1 µM
[3]
  selectivity ratio: 10

## CCC(=O)Nc1cc(C(=O)Nc2ccc(OC)cc2)ccc1OC(C)C
[1]
  EC50: 1.1 µM
[2]
  CC50: 113 µM
[3]
  selectivity ratio: 103
[5]
  inhibition: < 25%

## CC(C)Oc1ccc(C(=O)Nc2ccc(N(C)C)cc2)cc1[N+](=O)[O-]
[1]
  EC50: 3.1 µM
[2]
  CC50: 50 µM
[3]
  selectivity ratio: 16

## CN1CCN(Cc2ccc(NC(=O)c3ccc(OCCCCl)c(N)c3)cc2C(F)(F)F)CC1
[1]
  EC50: 1.18 µM
[2]
  CC50: 12.9 µM
[3]
  selectivity ratio: 10.9

## CCC(=O)Nc1cc(C(=O)Nc2ccc(CN3CCN(C)CC3)c(C(F)(F)F)c2)ccc1OC
[1]
  EC50: 1.48 µM
[2]
  CC50: 35.3 µM
[3]
  selectivity ratio: 24
[5]
  inhibition: > 50%

## CN1CCN(Cc2ccc(NC(=O)c3ccc(OCCCCl)c(S(N)(=O)=O)c3)cc2C(F)(F)F)CC1
[1]
  EC50: 1.14 µM
[2]
  CC50: 5.47 µM
[3]
  selectivity ratio: 6.2

## CN1CCN(Cc2ccc(NC(=O)c3ccc(OCCCCl)c([N+](=O)[O-])c3)cc2C#N)CC1
[1]
  EC50: 0.65 µM
[2]
  CC50: 15.5 µM
[3]
  selectivity ratio: 23

## CC(C)Oc1ccc(C(=O)Nc2ccc(N(C)C)cc2)cc1NC(=O)C(C)Br (configuration not stated)
[1]
  EC50: 4.34 µM
[2]
  CC50: 7.9 µM
[3]
  selectivity ratio: 2

## CCC(=O)Nc1cc(C(=O)Nc2ccc(N(C)C)cc2)ccc1OC(C)C
[1]
  EC50: 6.03 µM
[2]
  CC50: 80.6 µM
[3]
  selectivity ratio: 13

## CC(C)Oc1ccc(C(=O)Nc2ccc(CN3CCN(C)CC3)c(C(F)(F)F)c2)cc1N
[1]
  EC50: 1.32 µM
[2]
  CC50: 21.6 µM
[3]
  selectivity ratio: 16

## CCC(=O)Nc1cc(C(=O)Nc2ccc(OC)cc2)ccc1OCCCCl
[1]
  EC50: 7.41 µM
[2]
  CC50: 158 µM
[3]
  selectivity ratio: 21

## COc1ccc(NC(=O)c2ccc(OCCCN(C)C)c(N)c2)cc1
[5]
  inhibition: < 25%

## CC1CN(Cc2ccc(NC(=O)c3ccc(OCCCCl)c([N+](=O)[O-])c3)cc2C(F)(F)F)CC(C)O1 (configuration not stated)
[1]
  EC50: 0.174 µM
[2]
  CC50: 2.3 µM
[3]
  selectivity ratio: 13.3

## COc1ccc(C(=O)Nc2cc(OC)c(OC)c(OC)c2)cc1NC(=O)C(C)Br (configuration not stated)
[1]
  EC50: 2.1 µM
[2]
  CC50: 15 µM
[3]
  selectivity ratio: 7

## COc1ccc(NC(=O)c2ccc(OCCCCl)c([N+](=O)[O-])c2)cc1
[1]
  EC50: 2.39 µM
[2]
  CC50: 39.7 µM
[3]
  selectivity ratio: 17
[5]
  inhibition: < 25%

## O=C(Nc1ccc(CN2CCOCC2)c(C(F)(F)F)c1)c1ccc(OCCCCl)c([N+](=O)[O-])c1
[1]
  EC50: 0.315 µM
[2]
  CC50: 6.1 µM
[3]
  selectivity ratio: 19.3

## CCCOc1ccc(C(=O)Nc2ccc(OC)cc2)cc1NC(=O)CC
[1]
  EC50: 1.55 µM
[2]
  CC50: 106 µM
[3]
  selectivity ratio: 68
[5]
  inhibition: 25%

## CC(C)Oc1ccc(C(=O)Nc2ccc(CN3CCN(C)CC3)c(C(F)(F)F)c2)cc1NC(=O)C(C)Br (configuration not stated)
[1]
  EC50: 0.32 µM
[2]
  CC50: 8.7 µM
[3]
  selectivity ratio: 27

## CCOc1ccc(C(=O)Nc2ccc(OC)cc2)cc1NC(=O)CC
[1]
  EC50: 1.47 µM
[2]
  CC50: 73.2 µM
[3]
  selectivity ratio: 48
[5]
  inhibition: 25%

## CCC(=O)Nc1cc(C(=O)Nc2ccc(-c3cc4ccccc4[nH]3)cc2)ccc1OC
[1]
  EC50: 7.41 µM
[2]
  CC50: 65.6 µM
[3]
  selectivity ratio: 9
[5]
  inhibition: > 50%

## CCC[C@H](NC(=O)[C@@H]1[C@H]2CCC[C@H]2CN1C(=O)[C@@H](NC(=O)[C@@H](NC(=O)c1cnccn1)C1CCCCC1)C(C)(C)C)C(=O)C(=O)NC1CC1
[2]
  CC50: 23.7 µM

## CN(C)C1CCN(Cc2ccc(NC(=O)c3ccc(OCCCCl)c([N+](=O)[O-])c3)cc2C(F)(F)F)CC1
[1]
  EC50: 0.38 µM
[2]
  CC50: 5.5 µM
[3]
  selectivity ratio: 14

## CCC(=O)Nc1cc(C(=O)Nc2ccc(CN3CCN(C)CC3)cc2)ccc1OC
[1]
  EC50: > 22.2 µM
[2]
  CC50: > 200 µM
[5]
  inhibition: 25%

## CN1CCN(Cc2ccc(NC(=O)c3ccc(OCCCCl)c(C(F)(F)F)c3)cc2C(F)(F)F)CC1
[1]
  EC50: 0.13 µM
[2]
  CC50: 13.4 µM
[3]
  selectivity ratio: 99.6

## CN1CCN(Cc2ccc(NC(=O)c3ccc(OCCCCCl)c([N+](=O)[O-])c3)cc2C(F)(F)F)CC1
[1]
  EC50: 0.1 µM
[2]
  CC50: 3.74 µM
[3]
  selectivity ratio: 37

## COc1ccc(NC(=O)c2ccc3c(c2)NC(=O)CO3)cc1
[1]
  EC50: 7.46 µM
[2]
  CC50: 77.3 µM
[3]
  selectivity ratio: 10
[5]
  inhibition: 25%
